Measured values as given in ChEMBL document CHEMBL1781892, “Microwave assisted synthesis and structure-activity relationship of 4-hydroxy-N'-[1-phenylethylidene]-2H/2-methyl-1,2-benzothiazine-3-carbohydrazide 1,1-dioxides as anti-microbial agents” (2011).

Legend:
Salmonella typhi = assay: Antibacterial activity against Salmonella typhi using 1 x 10^4 CFU/ml inoculum after 24 hrs by microdilution method; format: functional, Salmonella enterica subsp. enterica serovar Typhi
Bacillus thuringiensis = assay: Antibacterial activity against Bacillus thuringiensis using 1 x 10^4 CFU/ml inoculum after 24 hrs by microdilution method; format: functional
Curvularia australiensis [1] = assay: Antifungal activity against Drechslera australiensis using 1 x 10^5 spore/100 uL assessed as 99.5% fungal killing of original inoculum after 72 hrs by microdilution method; format: functional
Aspergillus fumigatus [2] = assay: Antifungal activity against Aspergillus fumigatus using 1 x 10^5 spore/100 uL assessed as 99.5% fungal killing of original inoculum after 72 hrs by microdilution method; format: functional
[3] = Antifungal activity against Trichoderma reesei using 1 x 10^5 spore/100 uL assessed as 99.5% fungal killing of original inoculum after 72 hrs by microdilution method; format: functional
Escherichia coli = assay: Antibacterial activity against Escherichia coli using 1 x 10^4 CFU/ml inoculum after 24 hrs by microdilution method; format: functional
Aspergillus flavus [4] = assay: Antifungal activity against Aspergillus flavus using 1 x 10^5 spore/100 uL after 72 hrs by microdilution method; format: functional
Aspergillus fumigatus [5] = assay: Antifungal activity against Aspergillus fumigatus using 1 x 10^5 spore/100 uL after 72 hrs by microdilution method; format: functional
Aspergillus niger [6] = assay: Antifungal activity against Aspergillus niger using 1 x 10^5 spore/100 uL after 72 hrs by microdilution method; format: functional
Bacillus subtilis = assay: Antibacterial activity against Bacillus subtilis using 1 x 10^4 CFU/ml inoculum after 24 hrs by microdilution method; format: functional
Trichoderma viride [7] = assay: Antifungal activity against Trichoderma viride using 1 x 10^5 spore/100 uL assessed as 99.5% fungal killing of original inoculum after 72 hrs by microdilution method; format: functional
Staphylococcus aureus = assay: Antibacterial activity against Staphylococcus aureus using 1 x 10^4 CFU/ml inoculum after 24 hrs by microdilution method; format: functional
[8] = Antifungal activity against Trichoderma reesei using 1 x 10^5 spore/100 uL after 72 hrs by microdilution method; format: functional
Procedure, shortened: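 Spores washed from malt agar cultures with sterile 0.85% saline plus 0.1% Tween 80, adjusted to about 1.0×10^5 per 100 µl well. Compounds from a 1 mg/ml DMSO stock were serially diluted in malt broth with inoculum in 96-well plates and incubated 72 h at 28 °C. MIC is the lowest concentration with no visible growth under a binocular microscope. DMSO served as negative control.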

Bacillus cereus = assay: Antibacterial activity against Bacillus cereus using 1 x 10^4 CFU/ml inoculum after 24 hrs by microdilution method; format: functional
Aspergillus niger [9] = assay: Antifungal activity against Aspergillus niger using 1 x 10^5 spore/100 uL assessed as 99.5% fungal killing of original inoculum after 72 hrs by microdilution method; format: functional
Curvularia australiensis [10] = assay: Antifungal activity against Drechslera australiensis using 1 x 10^5 spore/100 uL after 72 hrs by microdilution method; format: functional
Trichoderma viride [11] = assay: Antifungal activity against Trichoderma viride using 1 x 10^5 spore/100 uL after 72 hrs by microdilution method; format: functional
Aspergillus flavus [12] = assay: Antifungal activity against Aspergillus flavus using 1 x 10^5 spore/100 uL assessed as 99.5% fungal killing of original inoculum after 72 hrs by microdilution method; format: functional
Pseudomonas aeruginosa = assay: Antibacterial activity against Pseudomonas aeruginosa using 1 x 10^4 CFU/ml inoculum after 24 hrs by microdilution method; format: functional

Row | SMILES | MIC (Salmonella typhi) [×10⁻² umol] | MIC (Bacillus thuringiensis) [×10⁻² umol] | MFC (Curvularia australiensis [1]) [×10⁻² umol] | MFC (Aspergillus fumigatus [2]) [×10⁻² umol] | MFC [3] [×10⁻² µmol] | MIC (Escherichia coli) [×10⁻² umol] | MIC (Aspergillus flavus [4]) [×10⁻² umol] | MIC (Aspergillus fumigatus [5]) [×10⁻² umol] | MIC (Aspergillus niger [6]) [×10⁻² umol] | MIC (Bacillus subtilis) [×10⁻² umol] | MFC (Trichoderma viride [7]) [×10⁻² umol] | MIC (Staphylococcus aureus) [×10⁻² umol] | MIC [8] [×10⁻² µmol] | MIC (Bacillus cereus) [×10⁻² umol] | MFC (Aspergillus niger [9]) [×10⁻² umol] | MIC (Curvularia australiensis [10]) [×10⁻² umol] | MIC (Trichoderma viride [11]) [×10⁻² umol] | MFC (Aspergillus flavus [12]) [×10⁻² umol] | MIC (Pseudomonas aeruginosa) [×10⁻² umol]
1 | C/C(=N\NC(=O)C1=C(O)c2ccccc2S(=O)(=O)N1C)c1ccccc1O | 22.3 | 4 | >200 | >200 | > 200 | 19.6 | >100 | >100 | >100 | 4.2 | >200 | 17.7 | > 100 | 4 | >200 | >100 | >100 | >200 | 20.2
2 | C/C(=N\NC(=O)C1=C(O)c2ccccc2S(=O)(=O)N1)c1ccc(O)cc1 | 25.2 | 5 | >200 | >200 | > 200 | 21.3 | >100 | >100 | >100 | 4.9 | >200 | 19 | > 100 | 4.8 | >200 | >100 | >100 | >200 | 22.6
3 | COc1ccc(/C(C)=N/NC(=O)C2=C(O)c3ccccc3S(=O)(=O)N2C)cc1 | 32.4 | 7.8 | 159.9 | 149.5 | 158 | 27.9 | 86.1 | 77.6 | 87.2 | 7.6 | 158.4 | 26.3 | 78.9 | 7.9 | 180.7 | 80 | 79.2 | 170 | 29.2
4 | COc1ccc(/C(C)=N/NC(=O)C2=C(O)c3ccccc3S(=O)(=O)N2)cc1 | 32.7 | 7.8 | 159.6 | 153.6 | 160 | 27.8 | 86.2 | 77.7 | 87.3 | 7.5 | 158.8 | 26.7 | 79.9 | 7.8 | 179.5 | 81.1 | 80.5 | 169.3 | 29.3
5 | C/C(=N\NC(=O)C1=C(O)c2ccccc2S(=O)(=O)N1)c1ccc(I)cc1 | 33.4 | 9.4 | 145.8 | 159.2 | 134 | 29.5 | 89.9 | 82 | 91.5 | 9.5 | 139.7 | 28.2 | 70.3 | 9.1 | 166.1 | 74 | 71.3 | 179.8 | 30.9
6 | C/C(=N\NC(=O)C1=C(O)c2ccccc2S(=O)(=O)N1C)c1ccc(O)cc1 | 25.1 | 5 | >200 | >200 | > 200 | 21 | >100 | >100 | >100 | 4.8 | >200 | 18.9 | > 100 | 4.6 | >200 | >100 | >100 | >200 | 22.1
